Screens from PubChem BioAssay.
Mot1-301 SUMO: blocks SUMOylation pathway, rescuing yeast Mot1-301 growth | S. cerevisiae Mot1-301 growth rescue, ATP luminescence, 38.5C; percent above DMSO median, 100 means doubled | growth rescue, % at 18.8 µM | hit rate 1% among 320,000;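 active means every valid replicate shows activation above 250% relative to neutral control wells; inactive means the rest, any valid replicate at or below 250%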;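 further: OY570 slx delta 5 strain wells were the positive control but not used for scaling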
Statin myotox sup: suppressors of simvastatin-induced myotoxicity in C2C12 myotubes | ATP luminescence, 48 h; scaled: DMSO 0, geranylgeraniol control 100 | rescue of ATP level, % at 7.49 µM | hit rate 0.78% among 330,000 | AID 602340;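 active means mean ATP rescue above about 67%, or every replicate alone reaching that limit, limit read from the data, passing the limit was not always enough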;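 further: myotubes were challenged with 10 µM simvastatin during compound exposure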
Cneo AK release: Cryptococcus neoformans lysis via adenylate kinase release; C. neoformans lysis, adenylate kinase release luminescence, 4 h; normalised: neutral wells 0, clomiphene wells 100; lysis activity, % at 15 µM; hit rate 0.2% among 360,000; AID 651654;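 active means mean lysis activity across replicates of at least 80%, whatever share of replicates individually reach that level; inactive means mean lysis activity below 80%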
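Signal: Adenylate kinase release luminescence | Assay system: Log-phase Cryptococcus neoformans yeast cells | Input: Cells at 5 × 10^6 per mL | Buffer or medium: Fresh YPD growth medium | Compound: Single dose | Schedule: Static 4 h at 37 °C with compound, 1 h detection | Controls: Clomiphene | Read-out: Luminescence rise reflecting yeast cell lysis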
The depositor's hits bear a star; ? = inconclusive; · = no result given. Hits are enriched below; roughly 1.5% of the tested compounds scored in any of these assays.

SMILES	Mot1-301 SUMO	Statin myotox sup	Cneo AK release
O=C(O)c1ccccc1C(=O)NNc1ccc(F)cc1	266.5*	·	-1.2
COc1ccc([N+](=O)[O-])cc1N(CC(=O)N1CCOCC1)S(C)(=O)=O	-5.1	-8.1	·
Cc1ccc(NC(=O)C2CCCN(S(=O)(=O)c3cnc[nH]3)C2)cc1C (centres undefined)	-11.5	-4.2	-2.8
CCOC(=O)[C@H](Cc1c[nH]c2ccccc12)NC(=O)CN=[N+]=[N-]	·	·	-29.7
Cc1ccc(C(=O)N2CCSCC2)cc1	-6.5	103.4*	0.8
COc1ccc(C(=O)OCc2cc(C)ccc2C)cc1S(=O)(=O)N1CCCC1	-6.7	2.5	-0.7
Cc1ccc2nc3c(cc(C(=O)NCCc4ccccc4)c(=N)n3CCN3CCOCC3)c(=O)n2c1	-3.4	-43.4	-1.8
C[C@@H]1CN([C@H](C)CO)C(=O)c2cccc(NS(=O)(=O)c3cccs3)c2O[C@@H]1CN(C)S(=O)(=O)c1ccccc1	·	?	1.8
Cc1ccccc1N1CCN(C2CCCN(C(=O)CCC(F)(F)F)C2)CC1 (centres undefined)	-1.6	4.5	-2.2
CCC(=O)N1[C@@H]2Cn3c(cccc3=O)[C@H]1[C@@H](C(=O)NCc1ccccc1)[C@@H]2CO	·	16.8	99.4*
O=C(NCC[C@H]1CC[C@H](NC(=O)C2CC2)[C@H](CO)O1)c1ccc(F)cc1	·	0.2	1.5
C[C@@H]1CN([C@H](C)CO)C(=O)c2cc(N(C)C)ccc2O[C@@H](C)CCCCO[C@H]1CN(C)C(=O)Nc1ccc2c(c1)OCO2	·	-6.1	·
O=C(O)c1cc(S(=O)(=O)Nc2cccc3ccccc23)c(Cl)cc1Cl	98.6	75.0*	2.6
O=C(NC1(C(F)(F)F)NC(=O)N(c2ccccc2F)C1=O)c1ccncc1 (centres undefined)	-2.7	-4.0	2.1
COc1cc(C)ccc1NC(=O)Cc1csc(NC(=O)Nc2ccccc2OC)n1	178.3	6.5	1.3
Cc1cccc(N2CCN(C(=O)CN3C(=O)NC(C)(C4CC4)C3=O)CC2)c1C (centres undefined)	·	9.5	3.6
Cc1noc(C)c1NC(=O)N(C)C[C@@H]1Oc2ccc(NC(=O)Nc3ccc4c(c3)OCO4)cc2C(=O)N([C@@H](C)CO)C[C@H]1C	·	·	2.3
C[C@@H]1CN([C@@H](C)CO)C(=O)c2cc(NS(C)(=O)=O)ccc2O[C@@H](C)CCCCO[C@H]1CN(C)S(=O)(=O)c1ccc(F)cc1	·	-75.3	1.3
O=C(C[C@@H]1CC[C@@H]2[C@H](COC[C@H](O)CN2C(=O)C2CC2)O1)NCc1ccccc1Cl	·	-6.2	-1.4
CC(=O)C1=C(C)Nc2ncnn2C1c1ccc(O)cc1 (centres undefined)	-17.2	-2.7	-1.7
C[C@H]1CN([C@@H](C)CO)C(=O)CCCn2cc(nn2)CO[C@H]1CN(C)Cc1cccnc1	·	2.9	-7.9
Cc1cc(C)nc(/N=C2\NC(=O)CC(C(=O)O)N2c2ccc(Cl)cc2)n1 (centres undefined)	1.0	70.4*	-0.4
COc1ccccc1CNC(=O)C[C@@H]1CC[C@@H]2[C@H](COc3ccc(NC(C)=O)cc3C(=O)N2C)O1	·	-12.5	101.0*
Cc1cc(C)cc(C(=O)NCC(=O)N2CCN(c3cccc(Cl)c3)CC2)c1	53.0	3.1	0.2
N#C[C@@H]1[C@H](c2ccc(C3=CCCCC3)cc2)[C@H](CO)N1C(=O)NC1CCCCC1	·	6.5	0.1
SMILES	Mot1-301 SUMO	Statin myotox sup	Cneo AK release
CCCNC(=O)[C@@H]1[C@@H](CO)[C@@H]2Cn3c(cccc3=O)[C@H]1N2C(=O)NCCC	·	5.9	-3.0
O=C(Nc1ccccc1Cl)N1[C@H](CO)[C@@H]2c3ccccc3NC[C@@H]21	·	12.2	-1.8
COc1ccc(NC(C)=O)cc1NC(=O)CSc1nc2ncccc2[nH]1	330.6*	1.1	-1.2
Cc1noc(C)c1S(=O)(=O)N(C)C[C@@H]1Oc2c(NC(=O)c3cnccn3)cccc2C(=O)N([C@@H](C)CO)C[C@@H]1C	·	-14.9	114.0*
COc1ccc(CCNC(=S)N2CCN(S(=O)(=O)c3cccc(F)c3)CC2)cc1	350.6*	3.0	1.6
COc1ccc(C2C(Oc3ccccc3)C(=O)N2c2cc(C)ccc2C)cc1OC (centres undefined)	-21.6	73.0*	-3.6
O=c1c2ccccc2nc(SCc2nnc(-c3ccccc3Br)o2)n1-c1ccccc1	35.3	3.4	-3.7
Cn1cc([N+](=O)[O-])c(C(=O)Nc2ccn(Cc3c(F)c(F)cc(F)c3F)n2)n1	-6.3	143.6*	·
Cc1nc(NCCc2ccc(Cl)cc2)c2nnn(Cc3ccccc3)c2n1	-5.2	5.9	-1.9
CCC(=O)N1[C@@H]2c3cccc(=O)n3C[C@H]1[C@H](CO)[C@H]2C(=O)NCc1ccccc1	·	4.8	93.2*
O=C(C[C@@H]1C[C@@H]2c3cc(NC(=O)CC4CC4)ccc3O[C@@H]2[C@@H](CO)O1)NCc1ccc2c(c1)OCO2	·	-0.1	64.7
C[C@@H]1CN([C@H](C)CO)C(=O)c2cc(C#Cc3ccccc3)cnc2O[C@@H]1CN(C)C(=O)CCN1CCCCC1	·	2.7	-3.1
CCC(=O)N1C[C@H](C)[C@@H](OC)CN(C)C(=O)c2ccc(NC(=O)c3cnccn3)cc2OC[C@H]1C	·	-4.6	-2.4
CC(C)CC#Cc1cnc2c(c1)C(=O)N([C@H](C)CO)C[C@@H](C)[C@@H](CN(C)C(=O)Cc1ccccc1)O2	·	40.2	0.4
O=C(N/N=C\c1coc2ccccc2c1=O)c1ccco1	460.9*	·	-3.5
COc1ccc(C(=O)OCC(=O)Nc2cc(S(=O)(=O)N3CCOCC3)ccc2N2CCCC2)cc1	10.0	·	·
Cn1cnc(Sc2ncnc3nc[nH]c23)c1[N+](=O)[O-]	-7.6	-0.2	1.9
O=C1NC(Cc2c[nH]c3ccccc23)C(=O)N1CCOc1ccc(F)cc1 (centres undefined)	-8.4	·	·
Cc1noc(C)c1NC(=O)N(C)C[C@H]1Oc2ccc(NC(=O)C3CC3)cc2CC(=O)N([C@@H](C)CO)C[C@H]1C	·	17.6	117.4*
CCC(=O)Nc1cc(C(F)(F)F)ccc1N1CCOCC1	-11.6	-6.6	-0.9
COC(=O)c1nn(-c2ccccc2)nc1-c1nn(-c2ccccc2)nc1C(=O)OC	11.7	6.0	-6.3
Cc1ccc(NC(=O)CN(C)CC(=O)Nc2c(C)cccc2C)c(Br)c1	20.2	96.7*	-2.0
